The source made the active and inactive calls. The rule behind the calls is not given here.
What was measured:
[1] = Selectivity index, ratio of CC50 for human Huh-7 cells to IC50 for Zika virus H/PF/2013 infected in pre-seeded Huh-7 cells assessed as inhibition of viral replication incubated for 72 hrs by immunodetection based plaque reduction assay; assay type: toxicity, cell-based; settings: read-out: Selectivity Index
[2] = Selectivity index, ratio of CC50 for human Calu-3 cells infected with SARS-COV-2 to IC50 for SARS-COV 2 infected in human Calu-3 cells; assay type: toxicity, cell-based; settings: read-out: Selectivity Index
[3] = tested on: Influenza A virus; assay: Antiviral activity against Influenza A virus (A/California/04/2009(H1N1)) infected in human A549 cells assessed as reduction in viral protein expression at 20 uM treated for 2 to 6 hrs post infection and measured following infection of MDCK cells with supernatant for 24 hrs by time-of-addition assay; assay type: functional, organism-based; settings: time 2-6 hrs
[4] = tested on: dengue virus type 2; assay: Antiviral activity against Dengue virus serotype 2 New Guinea C infected in pre-seeded Huh-7 cells assessed as inhibition of viral replication incubated for 72 hrs by immunodetection based secondary yield reduction assay; assay type: functional, organism-based; settings: Dengue virus, New Guinea C, Huh-7, 72 h; read-out: IC50
[5] = tested on: Calu-3; assay: Cytotoxicity against human Calu-3 cells infected with SARS-COV-2 by celltiter-glo luminescent cell viability assay; assay type: cell-based; settings: calu-3
Procedure, shortened: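 Compound-exposed cells assessed by CellTiter-Glo luminescence versus DMSO control; CC50 from dose-response.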

[6] = tested on: Influenza A virus; assay: Antiviral activity against Influenza A virus (A/parrot/Ulster/73(H7N1)) infected in human A549 cells assessed as reduction in viral protein expression at 20 uM treated for 24 hrs post viral adsorption followed by staining with anti-Flu antibody observed at 24 hrs post infection by In-cell western assay; assay type: functional, organism-based
[7] = tested on: Zika virus; assay: Antiviral activity against Zika virus H/PF/2013 infected in pre-seeded Huh-7 cells assessed as inhibition of viral replication incubated for 72 hrs by immunodetection based direct yield reduction assay; assay type: functional, organism-based; settings: H/PF/2013, Huh-7, 72 h
Procedure, shortened: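 Direct yield reduction in Huh7 cells (7000/well), infected with 50 TCID₅₀ of DENV or ZIKV, or 25 TCID₅₀ of WNV. Adsorption 1 h at 37 °C, then virus removed and serial compound dilutions added. Incubated 72 h (DENV, ZIKV) or 48 h (WNV). Viral antigen immunodetected on the monolayer. IC₅₀ by non-linear regression, mean of three experiments. SI = CC₅₀ (Huh7, CellTiter-Glo luminescence)/IC₅₀.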

[8] = Inhibition of full length ZIKA virus NS5 RNA dependent RNA polymerase incubated for 10 mins by picogreen staining based fluorescent analysis (Rvb= 1+/-0.2 uM)
[9] = tested on: Influenza A virus; assay: Antiviral activity against Influenza A Puerto Rico/8/34/H1N1 infected in human A549 cells assessed as inhibition of hemagglutinin expression at 20 uM treated 2 to 6 hrs post infection for 24 hrs followed by infection in fresh monolayer of MDCK cells with supernatant for 24 hrs by time-of-addition assay; assay type: functional, organism-based; settings: A/Puerto Rico/8/1934(H1N1), time 2-6 hrs
[10] = tested on: West Nile virus; assay: Antiviral activity against West Nile virus lineage 1 (Italy/2009) infected in pre-seeded Huh-7 cells assessed as inhibition of viral replication incubated for 48 hrs by immunodetection based direct yield reduction assay; assay type: functional, organism-based; settings: huh-7
[11] = Selectivity index, ratio of CC50 for human Huh-7 cells to IC50 for West Nile virus lineage 1 (Italy/2009) infected in pre-seeded Huh-7 cells assessed as inhibition of viral replication incubated for 48 hrs by immunodetection based plaque reduction assay; assay type: toxicity, cell-based; settings: read-out: Selectivity Index
[12] = tested on: Influenza A virus; assay: Antiviral activity against Influenza A Puerto Rico/8/34/H1N1 infected in human A549 cells assessed as reduction in viral protein expression at 20 uM treated for 2 to 6 hrs post infection and measured following infection of MDCK cells with supernatant for 24 hrs by time-of-addition assay; assay type: functional, organism-based; settings: A/Puerto Rico/8/1934(H1N1), time 2-6 hrs
[13] = target: Src (Proto-oncogene tyrosine-protein kinase Src) (Homo sapiens, UniProt P12931); assay: Inhibition of human recombinant N terminal His6 tagged full length Src assessed as residual activity at 5 uM using KVEKIGEGTYGVVYK as a substrate in the presence of NP-40 incubated for 10 mins by scintillation counting analysis relative to control; settings: probe KVEKIGEGTYGVVYK, read-out: Activity
Procedure, shortened: (§1)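 Compounds at fixed 5 μM; 10–50 ng kinase, substrate and NP-40/BSA per supplementary table, 10 μL at 30 °C for 10 min in low-binding tubes. Reactions spotted on filter, dried, scintillation counted. Mean ± SD of two independent experiments.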

[14] = Selectivity index, ratio of CC50 for human Huh-7 cells to IC50 for Dengue virus serotype 2 New Guinea C infected in pre-seeded Huh-7 cells assessed as inhibition of viral replication incubated for 72 hrs by immunodetection based plaque reduction assay; assay type: toxicity, cell-based; settings: read-out: Selectivity Index
[15] = tested on: Influenza A virus; assay: Antiviral activity against Influenza A Puerto Rico/8/34/H1N1 infected in human A549 cells assessed as inhibition of hemagglutinin expression at 20 uM treated post viral infection for 24 hrs followed by infection of fresh cell monolayer of A549 cells with supernatant for 24 hrs by In-cell western assay; assay type: functional; settings: A/Puerto Rico/8/1934(H1N1)
Procedure, shortened: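 A549 cells infected with PR8 H1N1 and given 20 μM compound: 2 h before infection (PRE), 1 h during adsorption (DUR), or 24 h after adsorption (POST); supernatants used to infect fresh monolayers for 24 h; anti-HA in-cell western; RFU as % of untreated infected; 3 replicates from two experiments.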

[16] = tested on: Huh-7; assay: Effect on formation of DENV replication complex in human Huh-7 cells assessed as reduction NS3:NS5 colocalization into nucleus at 50 uM measured after 16 to 24 hrs by DAPI staining based confocal microscopy analysis; assay type: functional, cell-based; settings: time 16-24 hrs
Procedure, shortened: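 DENV-2-infected Huh-7 cells (MOI 0.05) treated at 50 μM, fixed at 8–24 h, stained for NS3/NS5; confocal colocalization by Manders coefficients with Costes P ≥95% as signal; versus untreated control; repeated at least twice.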

[17] = target: Fyn (Tyrosine-protein kinase Fyn) (Homo sapiens, UniProt P06241); assay: Inhibition of human recombinant N terminal His6 tagged full length Fyn assessed as residual activity at 5 uM using […] as a substrate in the presence of NP-40 incubated for 10 mins by scintillation counting analysis relative to control; settings: probe […], read-out: Activity; procedure, shortened: as §1
[18] = tested on: dengue virus type 2; assay: Antiviral activity against Dengue virus serotype 2 New Guinea C infected in pre-seeded Huh-7 cells assessed as inhibition of viral replication incubated for 72 hrs by immunodetection based plaque reduction assay; assay type: functional, organism-based; settings: Huh-7, 72 h
[19] = tested on: Influenza A virus; assay: Antiviral activity against Influenza A Puerto Rico/8/34/H1N1 infected in human A549 cells assessed as reduction in viral protein expression at 20 uM treated for 24 hrs pdp viral adsorption followed by staining with anti-Flu antibody observed at 24 hrs post infection by In-cell western assay; assay type: functional, organism-based; settings: A/Puerto Rico/8/1934(H1N1)
[20] = Inhibition of Dengue virus 2 […] RNA dependent RNA polymerase incubated for 10 mins by picogreen staining based fluorescent analysis (Rvb= 0.27+/-0.03 uM); set-up: species or system dengue virus type 2
[21] = Toxicity in human A549 cells assessed as effect on host cell membrane; assay type: cell-based
[22] = tested on: Influenza A virus; assay: Antiviral activity against Influenza A Puerto Rico/8/34/H1N1 infected in human A549 cells assessed as inhibition of viral replication after 24 hrs by hemagglutination assay; assay type: functional, organism-based; settings: A/Puerto Rico/8/1934(H1N1), A549, 24 h
[23] = tested on: Zika virus; assay: Antiviral activity against Zika virus H/PF/2013 infected in pre-seeded Huh-7 cells assessed as inhibition of viral replication incubated for 72 hrs by immunodetection based secondary yield reduction assay; assay type: functional, organism-based; settings: H/PF/2013, Huh-7, 72 h

Src (Proto-oncogene tyrosine-protein kinase Src), sequence (P12931 2-536 limits assumed): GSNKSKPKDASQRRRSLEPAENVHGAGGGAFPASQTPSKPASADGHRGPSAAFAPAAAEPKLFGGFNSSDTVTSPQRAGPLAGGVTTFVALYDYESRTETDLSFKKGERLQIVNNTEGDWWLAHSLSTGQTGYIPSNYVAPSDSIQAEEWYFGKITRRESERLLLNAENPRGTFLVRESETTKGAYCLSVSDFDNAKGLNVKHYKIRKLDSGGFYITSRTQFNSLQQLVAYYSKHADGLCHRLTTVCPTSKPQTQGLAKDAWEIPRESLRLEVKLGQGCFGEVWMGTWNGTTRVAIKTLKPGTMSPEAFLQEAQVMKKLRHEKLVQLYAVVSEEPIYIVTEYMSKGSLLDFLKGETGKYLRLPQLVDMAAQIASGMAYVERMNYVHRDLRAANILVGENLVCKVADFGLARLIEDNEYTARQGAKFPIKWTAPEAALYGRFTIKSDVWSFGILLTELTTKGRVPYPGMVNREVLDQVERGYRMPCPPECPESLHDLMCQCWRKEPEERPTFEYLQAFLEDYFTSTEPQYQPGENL
Fyn (Tyrosine-protein kinase Fyn), sequence (P06241 whole entry): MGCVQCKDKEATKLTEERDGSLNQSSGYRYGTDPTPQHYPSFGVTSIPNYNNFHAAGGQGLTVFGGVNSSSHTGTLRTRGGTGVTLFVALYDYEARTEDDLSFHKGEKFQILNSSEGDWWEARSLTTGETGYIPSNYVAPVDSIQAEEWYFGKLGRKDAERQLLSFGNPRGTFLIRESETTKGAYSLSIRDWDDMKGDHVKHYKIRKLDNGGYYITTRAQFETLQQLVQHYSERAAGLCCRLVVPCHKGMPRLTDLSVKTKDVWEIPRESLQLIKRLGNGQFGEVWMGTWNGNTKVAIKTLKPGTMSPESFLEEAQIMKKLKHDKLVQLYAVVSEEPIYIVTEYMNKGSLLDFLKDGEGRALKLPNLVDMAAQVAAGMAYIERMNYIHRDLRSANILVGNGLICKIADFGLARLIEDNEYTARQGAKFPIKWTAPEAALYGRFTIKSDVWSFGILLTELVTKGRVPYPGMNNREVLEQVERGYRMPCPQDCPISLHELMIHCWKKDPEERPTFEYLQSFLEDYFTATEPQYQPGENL

Structure (SMILES): FC(F)(F)c1cccc(Nc2nc(NCCOc3ccccc3)nc3[nH]cnc23)c1
- selectivity ratio at 72 h [1]: 400
- selectivity ratio [2]: 240
- Activity [3]: Active
- IC50 [4]: 2.6 µM
- CC50 [5]: 120 µM
- Activity [6]: Active
- IC50 [7]: 0.8 µM
- IC50 [8]: 12.8 µM
- Activity [9]: inactive
- IC50 [10]: Not Active
- selectivity ratio at 48 h [11]: 51
- Activity [12]: Active
- activity at 10 min, 5 µM [13]: 47%
- selectivity ratio at 72 h [14]: 222
- inhibition at 20 µM [15]: 50%
- Activity [16]: Active
- activity at 10 min, 5 µM [17]: > 98%
- IC50 [18]: 0.9 µM
- Activity [19]: Active
- IC50 [20]: 20.8 µM
- Activity [21]: Toxic
- IC50 [22]: 9.9 µM
- IC50 [23]: 1.1 µM
